Calls of active or inactive are those of the source. The rule behind the calls is not given here.
Assays:
[1] = tested on: Mus musculus; assay: Antiinflammatory activity in Balb/C mouse assessed as reduction in LPS-induced IL6 production in plasma at 1 umol/kg, sc administered LPS 15 mins post compound treatment measured after 4 hrs by ELISA; format: functional, organism-based
In short: (§1)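 Male Balb/C mice, 7-8 weeks old, given compound sc (0.1, 1 or 10 µmoles/kg) or saline. LPS 10 mg/kg was given ip 15 min later, and mice were killed 4 h after that. Spleens were homogenized in PBS with protease inhibitor and centrifuged at 14,000 g, 4 °C. Cytokines in plasma and tissue supernatants were measured by ELISA, with protein by BCA. Dexamethasone 5.6 µmoles/kg was the reference. n = 8-10 mice per treatment.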

[2] = tested on: Mus musculus; assay: Antiinflammatory activity in Balb/C mouse assessed as reduction in LPS-induced TNF-alpha production in plasma at 1 umol/kg, sc administered LPS 15 mins post compound treatment measured after 4 hrs by ELISA; format: functional, organism-based; in short: as §1
[3] = tested on: Mus musculus; assay: Acute toxicity in Balb/C mouse assessed as change in activity at 100 umol/kg, sc measured over 72 hrs; format: organism-based; details: in vivo
In short: (§2)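 Male Balb/C mice, 24-28 g, groups of 3; single sc injection of compound at 100 μmoles/kg or saline (1 mL/100 g). Food and water intake, body weight and general activity monitored over 72 h against saline-injected animals.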

[4] = tested on: RAW264.7; assay: Cytoprotective activity against H2O2-induced oxidative stress in mouse RAW264.7 cells assessed as decrease in caspase-3 activity at 1 pM incubated for 4 hrs prior to H2O2 addition measured after 90 mins by caspase-GloR reagent-based luminescence assay relative to control; format: functional; design: scale not given: the % may be the effect or the level left
In short: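 RAW 264.7 macrophages were pretreated with compound (1 pM or 1 nM) 4 h before H2O2 100 µM. Medium was replaced with fresh DMEM after 90 min and plates were incubated overnight. Caspase-Glo 3/7 reagent was added and luminescence read after 30 min at room temperature. Mean ± SD, 4-6 replicates.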

[5] = tested on: Mus musculus; assay: Antiinflammatory activity in Balb/C mouse assessed as reduction in LPS-induced IL6 production in liver at 0.1 to 10 umol/kg, sc administered LPS 15 mins post compound treatment measured after 4 hrs by ELISA; format: functional, organism-based
[6] = tested on: Mus musculus; assay: Antiinflammatory activity in Balb/C mouse assessed as reduction in LPS-induced IL6 production in brain at 0.1 to 10 umol/kg, sc administered LPS 15 mins post compound treatment measured after 4 hrs by ELISA; format: functional, organism-based
[7] = tested on: Mus musculus; assay: Acute toxicity in Balb/C mouse assessed as change in food intake at 100 umol/kg, sc measured over 72 hrs; format: organism-based; details: in vivo; in short: as §2
[8] = tested on: Mus musculus; assay: Acute toxicity in Balb/C mouse assessed as change in water intake at 100 umol/kg, sc measured over 72 hrs; format: organism-based; details: in vivo; in short: as §2
[9] = tested on: Mus musculus; assay: Acute toxicity in Balb/C mouse assessed as change in body weight at 100 umol/kg, sc measured over 72 hrs; format: organism-based; details: in vivo; in short: as §2
[10] = tested on: RAW264.7; assay: Antiinflammatory activity in mouse RAW264.7 cells assessed as reduction in LPS-induced nitric oxide production at 1 pM to 100 nM incubated for 2 hrs prior to LPS challenge measured after 24 hrs by Griess assay; format: functional, cell-based
In short: (§3)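 RAW 264.7 macrophages were plated at 1×10^5 per well, grown overnight and washed with PBS. Compounds in water (final 1 pM-100 nM, medium with 2% FCS) were added 2 h at 37 °C before E. coli 0111:B4 LPS, 2.5 µg/mL. TNF-α was sampled at 8 h; IL-6 and nitrite (Griess) at 24 h. ELISA was used for cytokines. Values are % of the LPS + medium value in each experiment. Budesonide was the reference. 2-3 experiments, 6 wells per concentration.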

[11] = tested on: RAW264.7; assay: Antiinflammatory activity in mouse RAW264.7 cells assessed as reduction in LPS-induced TNF-alpha production at 1 pM to 100 nM incubated for 2 hrs prior to LPS challenge measured after 8 hrs by ELISA; format: functional, cell-based; in short: as §3
[12] = tested on: RAW264.7; assay: Antiinflammatory activity in mouse RAW264.7 cells assessed as reduction in LPS-induced IL-6 production at 1 nM incubated for 2 hrs prior to LPS challenge measured after 24 hrs by ELISA; format: functional; in short: as §3
[13] = tested on: RAW264.7; assay: Antiinflammatory activity in mouse RAW264.7 cells assessed as reduction in LPS-induced IL-6 production at 100 pM incubated for 2 hrs prior to LPS challenge measured after 24 hrs by ELISA; format: functional; in short: as §3
[14] = tested on: RAW264.7; assay: Cytoprotective activity against H2O2-induced oxidative stress in mouse RAW264.7 cells assessed as decrease in LDH release at 1 pM incubated for 2 hrs prior to H2O2 addition by colorimetric assay relative to control; format: functional; design: scale not given: the % may be the effect or the level left
In short: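 RAW 264.7 cells were seeded and pretreated with compound before H2O2 100 µM, in serum-free medium. Collected medium was centrifuged and incubated with reaction mix 30 min at room temperature. LDH was measured as NADH formation by colorimetric read at 490 nm. n = 8-10 replicates per concentration.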

[15] = tested on: RAW264.7; assay: Cytoprotective activity against H2O2-induced oxidative stress in mouse RAW264.7 cells assessed as cell viability at 10 nM incubated for 2 hrs prior to H2O2 addition measured after 24 hrs by MTT assay (reference value: 68 to 72.8%); format: functional; details: read-out: Activity
[16] = Cytotoxicity against mouse RAW264.7 cells assessed as cell viability at 10^-8 M after 24 hrs by MTT assay relative to control; format: cell-based; details: read-out: Activity
In short: (§4)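 RAW 264.7 cells, seeded at 1×10^4 cells/mL and incubated 24 h, were exposed to compound from 1 pM to 100 nM. Viability was read by MTT (final 0.5 mg/mL, 1 h at 37 °C), with formazan dissolved in DMSO and OD at 570 nm. Results are compared with medium-only cells.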

[17] = Cytotoxicity against mouse RAW264.7 cells assessed as cell viability at 10^-7 M after 24 hrs by MTT assay relative to control; format: cell-based; details: read-out: Activity; in short: as §4
[18] = Cytotoxicity against mouse RAW264.7 cells assessed as cell viability at 10^-9 M after 24 hrs by MTT assay relative to control; format: cell-based; details: read-out: Activity; in short: as §4
[19] = Cytotoxicity against mouse RAW264.7 cells assessed as cell viability at 10^-11 M after 24 hrs by MTT assay relative to control; format: cell-based; details: read-out: Activity; in short: as §4
[20] = Cytotoxicity against mouse RAW264.7 cells assessed as cell viability at 10^-10 M after 24 hrs by MTT assay relative to control; format: cell-based; details: read-out: Activity; in short: as §4
[21] = Cytotoxicity against mouse RAW264.7 cells assessed as cell viability at 10^-12 M after 24 hrs by MTT assay relative to control; format: cell-based; details: read-out: Activity; in short: as §4
[22] = tested on: Mus musculus; assay: Antiinflammatory activity in Balb/C mouse assessed as reduction in LPS-induced TNF-alpha production in spleen at 1 umol/kg, sc administered LPS 15 mins post compound treatment measured after 4 hrs by ELISA; format: functional, organism-based; in short: as §1
[23] = tested on: Mus musculus; assay: Antiinflammatory activity in Balb/C mouse assessed as reduction in LPS-induced IL6 production in spleen at 1 umol/kg, sc administered LPS 15 mins post compound treatment measured after 4 hrs by ELISA; format: functional, organism-based; in short: as §1
[24] = tested on: RAW264.7; assay: Cytoprotective activity against H2O2-induced oxidative stress in mouse RAW264.7 cells assessed as decrease in LDH release at 1 pM incubated for 2 hrs prior to H2O2 addition by colorimetric assay relative to control; design: scale not given: the % may be the effect or the level left
[25] = tested on: RAW264.7; assay: Cytoprotective activity against H2O2-induced oxidative stress in mouse RAW264.7 cells assessed as cell viability at 1 pM incubated for 2 hrs prior to H2O2 addition measured after 24 hrs by MTT assay (reference value: 68 to 72.8%); format: functional; details: read-out: Activity
[26] = tested on: RAW264.7; assay: Antiinflammatory activity in mouse RAW264.7 cells assessed as reduction in LPS-induced nitric oxide production at 10 pM incubated for 2 hrs prior to LPS challenge measured after 24 hrs by Griess assay; format: functional; design: scale not given: the % may be the effect or the level left; in short: as §3
[27] = tested on: RAW264.7; assay: Antiinflammatory activity in mouse RAW264.7 cells assessed as reduction in LPS-induced IL-6 production at 10 pM incubated for 2 hrs prior to LPS challenge measured after 24 hrs by ELISA; format: functional; design: scale not given: the % may be the effect or the level left; in short: as §3
[28] = tested on: RAW264.7; assay: Antiinflammatory activity in mouse RAW264.7 cells assessed as reduction in LPS-induced TNF-alpha production at 10 pM incubated for 2 hrs prior to LPS challenge measured after 8 hrs by ELISA; format: functional; design: scale not given: the % may be the effect or the level left; in short: as §3
[29] = tested on: Mus musculus; assay: Antiinflammatory activity in Balb/C mouse assessed as reduction in LPS-induced IL6 production in spleen at 0.1 to 10 umol/kg, sc administered LPS 15 mins post compound treatment measured after 4 hrs by ELISA; format: functional, organism-based; in short: as §1
[30] = tested on: RAW264.7; assay: Antiinflammatory activity in mouse RAW264.7 cells assessed as reduction in LPS-induced TNF-alpha production at 1 nM incubated for 2 hrs prior to LPS challenge measured after 8 hrs by ELISA; format: functional; design: scale not given: the % may be the effect or the level left; in short: as §3
[31] = tested on: Mus musculus; assay: Antiinflammatory activity in Balb/C mouse assessed as reduction in LPS-induced TNF-alpha production in plasma at 0.1 to 10 umol/kg, sc administered LPS 15 mins post compound treatment measured after 4 hrs by ELISA; format: functional, organism-based; in short: as §1
[32] = tested on: Mus musculus; assay: Antiinflammatory activity in Balb/C mouse assessed as reduction in LPS-induced IL6 production in plasma at 0.1 to 10 umol/kg, sc administered LPS 15 mins post compound treatment measured after 4 hrs by ELISA; format: functional, organism-based; in short: as §1
[33] = tested on: Mus musculus; assay: Antiinflammatory activity in Balb/C mouse assessed as reduction in LPS-induced TNF-alpha production in spleen at 0.1 to 10 umol/kg, sc administered LPS 15 mins post compound treatment measured after 4 hrs by ELISA; format: functional, organism-based; in short: as §1
[34] = tested on: RAW264.7; assay: Antiinflammatory activity in mouse RAW264.7 cells assessed as reduction in LPS-induced nitric oxide production at 1 nM incubated for 2 hrs prior to LPS challenge measured after 24 hrs by Griess assay; format: functional; design: scale not given: the % may be the effect or the level left; in short: as §3
[35] = tested on: RAW264.7; assay: Cytoprotective activity against H2O2-induced oxidative stress in mouse RAW264.7 cells assessed as increase in cell viability at 1 pM incubated for 2 hrs prior to H2O2 addition measured after 24 hrs by MTT assay; format: functional, cell-based
In short: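 RAW 264.7 macrophages cultured in DMEM with 10% FCS, seeded at 1 x 10^4 cells/mL. Pretreated 2 h with compound (1 pM to 100 nM) before H2O2 at 100 μM. Viability read by MTT (0.5 mg/mL final, 1 h, 37 °C, DMSO lysis, OD 570 nm) relative to vehicle. 2-3 experiments, at least 6 wells per concentration; mean ± SEM.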

| SMILES | Activity [3] | Activity [4] | Activity [5] | Activity [6] | Activity [7] | Activity [8] | Activity [9] | Activity [10] | Activity [11] | Activity [12] | Activity [14] | viability at 24 h, 0.01 µM [16] | viability at 24 h, 0.1 µM [17] | viability at 24 h, 0.001 µM [18] | viability at 24 h, 1e-05 µM [19] | viability at 24 h, 0.0001 µM [20] | viability at 24 h, 1e-06 µM [21] | Activity [24] | viability at 1 pM [25] | other results |
| --- | --- | --- | --- | --- | --- | --- | --- | --- | --- | --- | --- | --- | --- | --- | --- | --- | --- | --- | --- | --- |
| COC(=O)CCN1CCc2ccccc21.Cl | Non-Toxic | 60% | Active | Active | Non-Toxic | Non-Toxic | Non-Toxic | Active | Active | Active | 16% | 91.8% | 90.8% | 92.6% | 91.5% | 93.3% | 95% | 16% |  | Activity [1]: Active; Activity [2]: Active; Activity [13]: Active; viability at 0.01 µM [15]: 85.9%; Activity [22]: Active; Activity [23]: Active |
| COC(=O)CCN1CCc2cc(Cl)ccc21.Cc1ccc(S(C)(=O)=O)cc1 |  |  |  |  |  |  |  | Active | Active |  |  | 107% | 105% | 104% | 106% | 104% | 108% |  | 89.7% | Activity [26]: 50%; Activity [27]: 50%; Activity [28]: 50% |
| CC(C)NCCCN1CCc2ccccc21.Cl.Cl | Non-Toxic | 60% | Dose-dependent effect | Dose-dependent effect | Non-Toxic | Non-Toxic | Non-Toxic | Dose-dependent effect | Dose-dependent effect | 50% | 16% | 90.9% | 91.9% | 92.1% | 102% | 99.2% | 93.3% | 16% | 98.5% | Activity [29]: Dose-dependent effect; Activity [30]: 50%; Activity [31]: Dose-dependent effect; Activity [32]: Dose-dependent effect; Activity [33]: Dose-dependent effect; Activity [34]: 50% |
| O=c1c(O)c(-c2ccc(O)c(O)c2)oc2cc(O)cc(O)c12 |  |  |  |  |  |  |  |  |  |  |  |  |  |  |  |  |  |  |  | Activity [35]: Active |

— ChEMBL document CHEMBL4177768, “Synthesis and Biological Evaluation of Derivatives of Indoline as Highly Potent Antioxidant and Anti-inflammatory Agents” (J Med Chem, 2018)
